According to ChEMBL document CHEMBL1133874, “Synthesis of N(1)-substituted analogues of (2R,4R)-4-amino-pyrrolidine-2,4-dicarboxylic acid as agonists, partial agonists, and antagonists of group II metabotropic glutamate receptors” (Bioorg Med Chem Lett, 2001):

Columns and labels:
Format in all cases: functional
[1] = target: T1, Metabotropic glutamate receptor 6 (Rattus norvegicus, UniProt P35349); assay: Effective concentration for agonistic activity at Metabotropic glutamate receptor 6; Not active
[2] = target: T2, Metabotropic glutamate receptor 3 (Rattus norvegicus, UniProt P31422); assay: Inhibitory concentration required for antagonistic activity at Metabotropic glutamate receptor 3
[3] = target: T3, Metabotropic glutamate receptor 2 (Rattus norvegicus, UniProt P31421); assay: Inhibitory concentration required for antagonistic activity at Metabotropic glutamate receptor 2
Method in brief: (§1)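 Antagonism at mGluR2 stably expressed in CHO cells, tested against 2 μM glutamate and read as forskolin-induced cAMP formation. Dose-response curves; means ± SEM from at least three experiments run in triplicate.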

[4] = target: T3, Metabotropic glutamate receptor 2; assay: Effective concentration required for agonistic activity at Metabotropic glutamate receptor 2
[5] = target: T2, Metabotropic glutamate receptor 3; assay: Effective concentration required for agonistic activity at Metabotropic glutamate receptor 3
Method in brief: (§2)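 Agonist activity at mGluR3, stably expressed in CHO cells together with a chimeric construct. Dose-response curves; means ± SEM from at least three experiments run in triplicate.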

[6] = target: T2, Metabotropic glutamate receptor 3; assay: Inhibitory concentration required for antagonistic activity at Metabotropic glutamate receptor 3; Not active
[7] = target: T2, Metabotropic glutamate receptor 3; assay: Effective concentration required for agonistic activity at Metabotropic glutamate receptor 3; Not active; method in brief: as §2
[8] = target: T1, Metabotropic glutamate receptor 6; assay: Effective concentration required for agonistic activity at Metabotropic glutamate receptor 6
[9] = target: T3, Metabotropic glutamate receptor 2; assay: Effective concentration required for partial agonistic activity at Metabotropic glutamate receptor 2; Partial agonist
[10] = target: T1, Metabotropic glutamate receptor 6; assay: Effective concentration required for partial agonistic activity at Metabotropic glutamate receptor 6; Partial agonist
[11] = target: T2, Metabotropic glutamate receptor 3; assay: Effective concentration required for partial agonistic activity at Metabotropic glutamate receptor 3; Partial agonist; method in brief: as §2
[12] = target: T3, Metabotropic glutamate receptor 2; assay: Inhibitory concentration required for antagonistic activity at Metabotropic glutamate receptor 2; Not active; method in brief: as §1
[13] = target: T3, Metabotropic glutamate receptor 2; assay: Effective concentration required for agonistic activity at Metabotropic glutamate receptor 2; Not active

T1 sequence (P35349 whole entry): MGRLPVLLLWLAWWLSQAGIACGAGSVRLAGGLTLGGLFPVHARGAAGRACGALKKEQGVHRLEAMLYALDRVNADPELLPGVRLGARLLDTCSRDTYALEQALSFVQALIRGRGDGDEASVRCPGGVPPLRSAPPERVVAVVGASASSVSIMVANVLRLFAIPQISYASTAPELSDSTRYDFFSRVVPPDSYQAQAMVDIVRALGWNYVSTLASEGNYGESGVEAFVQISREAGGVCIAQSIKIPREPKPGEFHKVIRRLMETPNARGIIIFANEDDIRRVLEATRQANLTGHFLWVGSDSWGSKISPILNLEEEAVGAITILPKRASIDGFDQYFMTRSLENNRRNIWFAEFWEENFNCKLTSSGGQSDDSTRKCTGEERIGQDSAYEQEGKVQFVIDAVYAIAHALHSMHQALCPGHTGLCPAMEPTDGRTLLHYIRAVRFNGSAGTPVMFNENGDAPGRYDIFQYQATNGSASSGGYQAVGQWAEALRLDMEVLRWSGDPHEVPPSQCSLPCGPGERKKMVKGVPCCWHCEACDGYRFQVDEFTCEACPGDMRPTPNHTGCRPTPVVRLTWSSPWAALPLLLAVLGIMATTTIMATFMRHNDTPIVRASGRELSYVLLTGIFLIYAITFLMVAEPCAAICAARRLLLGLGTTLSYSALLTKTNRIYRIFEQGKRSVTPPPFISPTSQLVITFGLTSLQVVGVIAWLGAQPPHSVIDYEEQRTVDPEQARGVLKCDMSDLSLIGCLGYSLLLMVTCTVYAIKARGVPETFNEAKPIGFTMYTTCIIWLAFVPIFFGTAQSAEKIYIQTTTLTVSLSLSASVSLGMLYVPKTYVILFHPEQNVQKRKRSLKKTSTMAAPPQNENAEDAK
T3 sequence (P31421 whole entry): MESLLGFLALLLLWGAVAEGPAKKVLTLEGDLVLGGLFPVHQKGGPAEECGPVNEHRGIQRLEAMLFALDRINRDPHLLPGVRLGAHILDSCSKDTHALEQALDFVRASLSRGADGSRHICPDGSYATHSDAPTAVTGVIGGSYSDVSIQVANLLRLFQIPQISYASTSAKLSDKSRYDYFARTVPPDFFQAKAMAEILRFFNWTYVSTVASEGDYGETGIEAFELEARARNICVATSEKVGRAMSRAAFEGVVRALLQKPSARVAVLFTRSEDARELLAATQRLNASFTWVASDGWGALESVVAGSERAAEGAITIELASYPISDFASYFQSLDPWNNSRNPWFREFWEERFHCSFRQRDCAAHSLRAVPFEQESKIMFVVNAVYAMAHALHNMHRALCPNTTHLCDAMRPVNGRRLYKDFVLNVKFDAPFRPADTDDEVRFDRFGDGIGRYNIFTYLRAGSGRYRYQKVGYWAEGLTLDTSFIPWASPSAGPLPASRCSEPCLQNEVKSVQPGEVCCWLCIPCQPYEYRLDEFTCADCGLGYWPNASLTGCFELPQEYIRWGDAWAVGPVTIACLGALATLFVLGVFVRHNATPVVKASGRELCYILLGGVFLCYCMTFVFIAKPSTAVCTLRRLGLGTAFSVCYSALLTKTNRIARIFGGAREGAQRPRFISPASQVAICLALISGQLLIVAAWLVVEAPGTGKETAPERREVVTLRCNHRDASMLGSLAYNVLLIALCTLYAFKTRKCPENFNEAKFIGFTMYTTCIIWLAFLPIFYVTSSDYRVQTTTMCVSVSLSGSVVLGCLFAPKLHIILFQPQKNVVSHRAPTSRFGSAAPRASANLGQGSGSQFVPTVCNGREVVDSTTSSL
T2 sequence (P31422 whole entry): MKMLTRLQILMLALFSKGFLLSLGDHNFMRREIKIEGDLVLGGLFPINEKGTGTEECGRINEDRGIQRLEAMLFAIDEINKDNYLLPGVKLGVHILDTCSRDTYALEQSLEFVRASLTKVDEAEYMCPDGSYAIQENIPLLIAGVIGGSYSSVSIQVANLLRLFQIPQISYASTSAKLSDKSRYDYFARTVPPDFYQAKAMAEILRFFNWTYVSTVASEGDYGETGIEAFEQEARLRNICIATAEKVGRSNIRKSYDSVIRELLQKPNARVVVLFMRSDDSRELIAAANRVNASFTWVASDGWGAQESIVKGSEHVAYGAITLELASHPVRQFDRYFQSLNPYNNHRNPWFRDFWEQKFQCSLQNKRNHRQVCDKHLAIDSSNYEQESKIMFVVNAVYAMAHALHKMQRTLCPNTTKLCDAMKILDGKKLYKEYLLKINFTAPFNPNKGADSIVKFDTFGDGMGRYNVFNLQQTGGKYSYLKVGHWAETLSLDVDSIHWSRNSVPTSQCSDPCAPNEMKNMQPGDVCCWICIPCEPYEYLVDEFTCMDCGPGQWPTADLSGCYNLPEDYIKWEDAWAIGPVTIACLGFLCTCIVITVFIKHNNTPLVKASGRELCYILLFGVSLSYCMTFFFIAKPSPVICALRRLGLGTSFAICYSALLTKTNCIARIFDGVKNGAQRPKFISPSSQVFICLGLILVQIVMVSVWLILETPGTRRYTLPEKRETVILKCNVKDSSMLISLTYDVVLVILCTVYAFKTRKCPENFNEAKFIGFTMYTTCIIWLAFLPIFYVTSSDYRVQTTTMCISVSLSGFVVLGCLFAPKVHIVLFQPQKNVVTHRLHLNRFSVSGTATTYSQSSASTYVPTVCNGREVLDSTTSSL

For `CC(N)(C(=O)O)c1ccc(C(=O)O)cc1` (configuration not stated), the EC50 [1] was “Not Active”, the IC50 [2] was 270 µM and the IC50 [3] was 290 µM.

In the case of `N[C@@]1(C(=O)O)CN[C@@H](C(=O)O)C1`, the EC50 [1] is reported as “Not Active”, the EC50 [4] is reported as 0.48 µM and the EC50 [5] is reported as 1.7 µM.

With `CC(N)(C(=O)O)C1CC1C(=O)O` (configuration not stated) the EC50 [1] was “Not Active” and the IC50 [2] was 68 µM.

In the case of `Cl.Cl.N[C@]1(C(=O)O)C[C@H](C(=O)O)N(Cc2cccc(O)c2)C1`, the EC50 [1] is reported as “Not Active”, the IC50 [6] is reported as “Not Active” and the EC50 [4] is reported as 950 µM. The EC50 [7] was “Not Active”.

An EC50 [8] of 22 µM and an IC50 [2] of 21 µM were found for `N[C@]1(C(=O)O)C[C@H](C(=O)O)N(C(C(=O)O)c2ccccc2)C1` (some centres not stated) in this work.

In the case of `Cl.Cl.N[C@]1(C(=O)O)C[C@H](C(=O)O)N(Cc2ccccc2C#Cc2ccccc2)C1`, the EC50 [1] is reported as “Not Active” and the IC50 [2] is reported as 23 µM.

An EC50 [8] of 100 µM and an IC50 [2] of 93 µM were found for `N[C@]1(C(=O)O)C[C@H](C(=O)O)N(Cc2cccc([N+](=O)[O-])c2)C1` in this work.

`Cl.Cl.N[C@]1(C(=O)O)C[C@H](C(=O)O)N(Cc2ccc(C(=O)O)cc2)C1` was tested, and the EC50 [8] was 58 µM, the IC50 [6] was “Not Active” and the EC50 [9] was 4700 nM. The EC50 [7] was “Not Active”.

An IC50 [2] of 27 µM, an EC50 [10] of 88 µM and an EC50 [4] of 6.1 µM were found for `N[C@]1(C(=O)O)C[C@H](C(=O)O)N(Cc2ccccc2O)C1` in this work.

In the case of `Cl.Cl.Cl.Nc1ccc(CN2C[C@@](N)(C(=O)O)C[C@@H]2C(=O)O)cc1`, the EC50 [1] is reported as “Not Active”, the IC50 [6] is reported as “Not Active” and the EC50 [9] is reported as 2300 nM. The EC50 [7] was “Not Active”.

In the case of `Cl.Cl.Cl.Nc1ccccc1CN1C[C@@](N)(C(=O)O)C[C@@H]1C(=O)O`, the EC50 [1] is reported as “Not Active”, the IC50 [6] is reported as “Not Active” and the EC50 [4] is reported as 35 µM. For the same compound, the EC50 [7] was “Not Active”.

An EC50 [8] of 320 µM and an IC50 [2] of 190 µM were found for `COc1ccc(CN2C[C@@](N)(C(=O)O)C[C@@H]2C(=O)O)cc1` in this work.

An EC50 [8] of 74 µM, an EC50 [4] of 24 µM and an EC50 [11] of 7.5 µM were found for `N[C@]1(C(=O)O)C[C@H](C(=O)O)N(Cc2ccc(O)cc2)C1` in this work.

For `Cl.Cl.Cl.N[C@]1(C(=O)O)C[C@H](C(=O)O)N(Cc2ccccn2)C1`, the EC50 [1] was “Not Active”, the EC50 [4] was 37 µM and the EC50 [5] was 37 µM.

With `Cl.Cl.N[C@]1(C(=O)O)C[C@H](C(=O)O)N(Cc2cc([N+](=O)[O-])cc([N+](=O)[O-])c2)C1` the EC50 [8] was 210 µM, the IC50 [6] was “Not Active” and the IC50 [12] was “Not Active”. For the same compound, the EC50 [13] was “Not Active” and the EC50 [7] was “Not Active”.

In the case of `Cl.Cl.N[C@]1(C(=O)O)C[C@H](C(=O)O)N(CC(=O)O)C1`, the EC50 [1] is reported as “Not Active”, the IC50 [6] is reported as “Not Active” and the EC50 [9] is reported as 610 nM. The EC50 [7] was “Not Active”.

An EC50 [8] of 110 µM, an EC50 [4] of 4 µM and an EC50 [5] of 6.8 µM were found for `N[C@]1(C(=O)O)C[C@H](C(=O)O)N(Cc2ccccc2[N+](=O)[O-])C1` in this work.

In the case of `Cl.Cl.N[C@]1(C(=O)O)C[C@H](C(=O)O)N(Cc2ccccc2C(=O)O)C1`, the EC50 [1] is reported as “Not Active”, the IC50 [6] is reported as “Not Active” and the EC50 [4] is reported as 33 µM. The EC50 [7] was “Not Active”.

For `Cl.Cl.N[C@]1(C(=O)O)C[C@H](C(=O)O)N(Cc2ccc([N+](=O)[O-])cc2)C1`, the EC50 [1] was “Not Active”, the IC50 [6] was “Not Active” and the EC50 [4] was 160 µM. For the same compound, the EC50 [7] was “Not Active”.

An EC50 [8] of 310 µM was found for `N[C@]1(C(=O)O)C[C@H](C(=O)O)N(Cc2ccccc2Br)C1` in this work.

For `Cl.Cl.N[C@]1(C(=O)O)C[C@H](C(=O)O)N(Cc2cccc(C(=O)O)c2)C1`, the EC50 [8] was 57 µM, the IC50 [6] was “Not Active” and the IC50 [12] was “Not Active”. For the same compound, the EC50 [13] was “Not Active” and the EC50 [7] was “Not Active”.
